hiPSC survival = enhancers of single-cell hiPSC survival, primary screen, ATPlite luminescence; 100% = ROCK inhibitor wells, 0% = DMSO; survival enhancement, % at 20 µM; 360,000 tested, 0.044% active; in the data active = survival enhancement above about 18%;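 also: cells exposed to compounds for 16 hours before the ATP read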
MT1-MMP act inh = blockers of MT1-MMP proenzyme processing, primary screen, HT1080 RFP-PRO-GFP cells, GFP/RFP fluorescence; GFP/RFP ratio fluorescence, overnight; percent of plate control window, DMSO zero; GFP/RFP ratio change, % at 20 µM; 360,000 tested, 0.061% active;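 active = GFP/RFP ratio change of at least 30% with cell ATP level not reduced by more than half and red fluorescence within 50% of control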
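Assay system: HT1080 cells carrying an RFP-PRO-GFP reporter | Dosing: Single dose of 20 µM compound, 1% DMSO final | Incubation: Cells overnight before dosing, compound overnight, 37 °C, 5% CO2 | Evaluation: GFP/RFP fluorescence ratio | Control set: DMSO and RFP-L50D-GFP cell wells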
DAGLB inh = DAGLB lipase inhibitors, primary screen, biochemical, fluorescence, HTS | AID 504411, 2011 | Diacylglycerol lipase-beta (Homo sapiens), Q8NCG7 | inhibition, % at 5.17 µM | HEK293T DAGLB membrane lysate, EnzChek fluorogenic substrate | 340,000 tested, 0.059% active; in the data active = inhibition above about 34%;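 also: 0% = enzyme with vehicle and 100% = wells lacking enzyme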
SKN-1 block = suppressors of acrylamide-induced Pgst-4::GFP reporter in worms, primary screen, SKN-1 inhibitor project, whole organism, uHTS, GFP/RFP fluorescence ratio, strain VP596; C. elegans VP596 Pgst-4::GFP/RFP ratio, 24 h; inhibition, % at 21.8 µM; 360,000 tested, 0.49% active;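 active = interference check ratio from 0.5 to 1.5 plus GFP to RFP signal ratio inhibition reaching or exceeding a fixed threshold, cut at about 30% in these data, passing the limit was not always enough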
FAS-TE inh = FAS thioesterase domain inhibitors, primary screen, biochemical, fluorescence intensity, uHTS; AID 602261, 2012; recombinant FAS-TE, OMFH fluorogenic substrate, fluorescence endpoint; inhibition, % at 15 µM; 360,000 tested, 0.67% active; Fatty acid synthase (Homo sapiens), P49327;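 active = compounds whose normalised, plate-corrected inhibition of enzyme fluorescence in the single-dose primary screen is 50% or more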;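 also: 0% = DMSO with enzyme and 100% = substrate without enzyme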
FAS-TE conf = FAS thioesterase domain inhibitors, confirmation, biochemical, fluorescence intensity, single concentration. shares compounds with FAS-TE inh. recombinant FAS-TE, OMFH fluorogenic substrate. inhibition, % at 15 µM. 2,300 tested, 45% active. AID 624325, 2012;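 active = compounds inhibiting the enzyme by at least 50% at 15 µM in any one of the replicates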;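 also: 0% = enzyme with DMSO only and 100% = wells lacking enzyme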
An asterisk follows results filed as active; . = no result given. Rows were chosen to be rich in hits. Some 1.3% of all compounds tested hit in one or more screens of this group.

SMILES	hiPSC survival	MT1-MMP act inh	DAGLB inh	SKN-1 block	FAS-TE inh	FAS-TE conf
c1ccc(-c2nc(NCc3cccnc3)c3ccccc3n2)cc1	1	-3	0	22	8	.
CCOC1=C2[C@H](c3ccccc3F)N(S(=O)(=O)c3ccc(C)cc3)C[C@H]2n2c(=O)n(-c3ccccc3)c(=O)n2C1	1	-2	.	10	75*	8
Fc1ccc(Cc2nnc(-c3cccs3)o2)cc1	0	1	-2	7	4	.
C[C@@]12C(=O)N(Cc3ccc(-c4ccccc4)cc3)CC(=O)N1[C@H](/C=C/c1ccccc1)[C@@H]1C(=O)N(c3ccccc3)C(=O)[C@@H]12	7	6	-1	39*	50*	13
CC1CCCCC1NC(=O)CN1CCC(NC(=O)C(C)(C)C)CC1 (centres undefined)	0	3	0	-4	-12	.
O=[N+]([O-])c1ccc(-c2nc(Nc3cccc(O)c3)c3ccccc3n2)cc1	-1	0	-3	16	56*	54*
CC(C)(C)c1nnc2cccc(Cl)n12	-1	-1	-1	7	-4	.
CCn1cc(C(=O)NCc2ccc3c(c2)OCO3)c(=O)c2cc(S(=O)(=O)N(C)C)ccc21	1	1	1	-5	57*	42*
Cc1cccc(CN(C)C[C@H]2OCc3cnnn3CCCC(=O)N([C@H](C)CO)C[C@@H]2C)c1	0	-1	-1	3	-11	.
CCOC1=C2[C@H](c3ccc(CC)cc3)N(S(=O)(=O)c3ccc(C)cc3)C[C@H]2C(C#N)(C#N)C(C#N)(C#N)C1	0	-8	.	9	80*	11
O=C(O)CCCNc1c(C(=O)Nc2ccc(Cl)cc2)cc([N+](=O)[O-])cc1[N+](=O)[O-]	-1	3	3	1	74*	81*
CCOC1=C2[C@H](c3cccc(Cl)c3)N(S(=O)(=O)c3ccc(C)cc3)C[C@H]2n2c(=O)n(-c3ccccc3)c(=O)n2C1	-1	-1	.	13	70*	21
Cc1ccc(NC(=O)/C(=C\c2ccccc2)NC(=O)/C=C/c2ccccc2)cc1	-2	0	-2	0	73*	2
CC(C)NC(=O)N(C)C[C@H]1Oc2c(NC(=O)Nc3ccc(C(F)(F)F)cc3)cccc2C(=O)N([C@H](C)CO)C[C@@H]1C	-2	4	1	-1	82*	86*
CCOc1cccc(C(=O)Nc2nc(-c3ccc(S(=O)(=O)N4CCOCC4)cc3)cs2)c1	6	3	-2	-10	10	.
CC(C)(C)c1ccc(COC(=O)CN2C(=O)NC3(CCCC3)C2=O)cc1	1	2	0	8	68*	76*
O=[N+]([O-])c1ccccc1C(=Nc1ccccc1)c1c(O)cc(O)cc1O	2	15	31	5	-3	.
COc1ccccc1N1CCN(C(=O)CCCn2c(=S)[nH]c3ccccc3c2=O)CC1	0	-3	-2	-5	53*	20
Cc1cc(C)c(C(O)c2ncc(-c3ccccc3Cl)[nH]2)c(C)c1 (centres undefined)	0	0	.	16	0	.
COc1ccc(S(=O)(=O)N2CCOCC2)cc1NC(=O)c1ccc(S(=O)(=O)N(C)c2ccccc2OC)cc1	0	-3	-2	-9	61*	5
O=C(COC(=O)c1cc([N+](=O)[O-])ccc1N1CCOCC1)NCCc1ccccc1	0	-1	1	2	78*	66*
CC1=C(C(=O)N2CCCCCC2)CC(CC(=O)NC2CCCC2)C(=O)N1Cc1ccc(C(C)(C)C)cc1 (centres undefined)	1	4	.	-1	21	.
O=C(Cc1ccc(F)cc1)Nc1nc(-c2ccc(F)c(F)c2)cs1	0	-3	-7	6	51*	6
COc1ccc(Cc2nnc(NC(=O)CSc3ccc(C)cc3)s2)cc1OC	6	-1	1	-12	-2	.
CCCS(=O)(=O)NC(=O)C1(C)CCCN(C(=O)c2ccccc2F)C1 (centres undefined)	1	-1	.	0	-4	.
SMILES	hiPSC survival	MT1-MMP act inh	DAGLB inh	SKN-1 block	FAS-TE inh	FAS-TE conf
O=C(CCCCn1c(=O)c2ccccc2n(Cc2ccccc2F)c1=O)NC1CCN(Cc2ccccc2)CC1	0	2	3	2	3	.
CCOc1ccc(S(=O)(=O)N2CCC(C(=O)Nc3ccc(C)c(S(=O)(=O)N4CCOCC4)c3)CC2)cc1	0	-1	-1	-2	52*	29
COc1ccccc1NC(=O)CN1C(=O)COc2ccc(S(=O)(=O)N3CCC(C)CC3)cc21	0	-1	-5	18	16	.
O=C(Nc1ccc(F)cc1)c1nc(S(=O)(=O)Cc2ccccc2)ncc1Cl	3	-1	0	-2	57*	58*
O=C(Nc1nc2ccccc2s1)c1ccc(N2CCCCC2)c([N+](=O)[O-])c1	1	-12	7	3	54*	3
Cc1[nH]n(-c2ccc(Cl)cc2)c(=O)c1C=Nc1ccc(S(=O)(=O)N2CCOCC2)cc1	0	6	3	5	63*	16
O=C1/C(=C/c2ccccc2)SC(=S)N1CCCC(=O)N1CCCCC1CCO (centres undefined)	0	1	-2	3	4	.
O=C(NC(c1cccnc1)c1ccc2c(c1)OCO2)C1CCN(CCOc2ccc(Cl)cc2Cl)CC1 (centres undefined)	4	4	.	7	6	.
CN(C)N=Nc1ccc(S(N)(=O)=O)cc1	1	2	0	0	-7	.
COc1ccccc1C(=O)N1CCCC(C)(C(=O)NS(=O)(=O)C2CC2)C1 (centres undefined)	-1	4	.	13	-8	.
CCCCN(C(=O)c1cccc(-n2cnnn2)c1)c1c(N)n(CCCC)c(=O)[nH]c1=O	-1	1	2	3	-6	.
CCS(=O)(=O)N1Cc2cc(C(=O)NCCOC)nc(-c3cccc(-c4ccncc4)c3)c2[C@H]1CCO	0	0	.	-4	-13	.
C=CCNC(=O)/C(=C\c1ccc(OC)cc1)NC(=O)c1ccc([N+](=O)[O-])cc1	-3	-2	0	4	76*	83*
COc1cc(NC(=O)c2ccc(-c3cn[nH]c3)c3ccoc23)cc(OC)c1OC	2	9	.	8	-2	.
C[C@@H](NC(=O)c1[nH]cnc1C(=O)Nc1ccc(Cl)cc1)c1ccccc1	-1	4	-7	-5	64*	63*
